Shown are actives, neighbours in structure and some others; about 2.1% of the full set was active somewhere.
DNMT1 inh = DNMT1 (human) enzyme inhibition | P26358 | DNMT1 molecular beacon, Hinp1I cleavage, fluorescence | inhibition (reported as % activation of signal), % at 10 µM | hit rate 0.83% among 360,000 | AID 588458; in the data active = inhibition above about 50%
STEP inh = STEP (human) phosphatase inhibition. P54829. recombinant STEP, OMFP fluorogenic substrate, fluorescence. inhibition, % at 20 µM. hit rate 0.25% among 360,000;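 active = inhibition at 20 µM, scaled per plate between control wells, above about 37%, limit read from the data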
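medium = Bis-Tris buffer pH 6.0, 2.5 mM DTT, 0.005% Tween 20 | test system = STEP (striatal-enriched tyrosine phosphatase) enzyme, cell-free | measure = normalized % inhibition | compound dosing = 20 µM, 1% DMSO | also added = 25 µM OMFP | schedule = reaction 20 min, ambient temperature | measured by = fluorescence read at 480 nm ex / 540 nm em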
Scp1 inh = blocks human Scp-1 phosphatase activity; Q9GZU7; Recombinant Scp1, phosphopeptide, malachite green phosphate absorbance; inhibition, % at 20 µM; hit rate 0.88% among 340,000; AID 493091;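 active = inhibition above about 50% at 20 µM, limit read from the data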
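System: SCP-1 catalytic domain; Reagent: Phospho 17-mer peptide substrate; Doses: one concentration, 20 µM, with 1.0% DMSO; Incubation: 45 min room-temperature reaction, 5 min colour, 30 min stabiliser; Signal: Phosphate-binding colour reagent, absorbance read at 630 nm.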
LMPTP block = LMPTP (human) inhibition; P24666; recombinant LMPTP-A, OMFP fluorogenic substrate, fluorescence intensity; inhibition, % at 20 µM; hit rate 0.22% among 360,000; AID 651560;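 active = compounds that cut the enzyme signal by at least half of the control window in the single-dose screen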
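Test system – LMPTP-A phosphatase enzyme · Quantity – 0.625 nM LMPTP-A final · Reagent – OMFP substrate, 400 µM final · Dosing – one test concentration per compound, 20 µM, with 3% DMSO overall · Timing – 50 min enzyme reaction at room temperature, protected from light · Detection – fluorescence intensity · Controls – substrate-only low control, DMSO enzyme-plus-substrate high control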
SUMO1 PPI mod = modulators of human SUMO1-mediated protein-protein interactions. P63165. SUMO1 binding to a labelled peptide, TR-FRET, 1 h. inhibition, % at 20 µM. hit rate 0.33% among 360,000. AID 602429; in the data active = inhibition above about 37%
GRK2 inh = inhibitors of human GRK2 displacing RNA aptamer | bead flow cytometry, FAM-aptamer displacement from GRK2 | inhibition of aptamer binding, % at 10 µM | hit rate 0.59% among 330,000;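 active = inhibition of aptamer binding above 40%, roughly 3 SD of noise, on plates passing a quality check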;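 note: median bead fluorescence of bound FAM aptamer so fluorescent compounds give negative values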
Target sequence (P25098 whole entry, looked up): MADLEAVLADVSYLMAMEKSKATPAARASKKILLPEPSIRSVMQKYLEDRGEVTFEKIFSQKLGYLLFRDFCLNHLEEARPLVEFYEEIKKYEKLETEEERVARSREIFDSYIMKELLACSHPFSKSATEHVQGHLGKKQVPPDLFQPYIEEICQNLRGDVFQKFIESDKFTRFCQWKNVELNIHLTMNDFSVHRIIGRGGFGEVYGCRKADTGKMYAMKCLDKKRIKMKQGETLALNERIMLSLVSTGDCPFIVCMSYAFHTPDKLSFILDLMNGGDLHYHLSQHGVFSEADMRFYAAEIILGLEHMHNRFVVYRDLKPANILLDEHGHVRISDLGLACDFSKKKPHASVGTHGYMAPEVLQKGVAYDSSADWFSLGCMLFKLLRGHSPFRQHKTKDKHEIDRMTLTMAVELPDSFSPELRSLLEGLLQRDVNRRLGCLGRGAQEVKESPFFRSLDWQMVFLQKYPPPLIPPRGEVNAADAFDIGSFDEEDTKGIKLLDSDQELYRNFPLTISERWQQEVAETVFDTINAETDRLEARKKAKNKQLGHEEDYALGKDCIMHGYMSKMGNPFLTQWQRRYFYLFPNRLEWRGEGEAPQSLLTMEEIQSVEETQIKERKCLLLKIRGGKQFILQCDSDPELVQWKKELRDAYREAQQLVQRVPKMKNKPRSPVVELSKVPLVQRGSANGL
Of the large screens only hits and unclear results are named; the others gave an inactive call.

Cn1c(=O)c2cc(NC(=O)NCc3ccc(Cl)cc3Cl)ccc2n1Cc1ccccc1	none (no result: Scp1 inh, GRK2 inh)
CN(C)c1ccc(C=Cc2nccc3ccccc23)cc1	DNMT1 inh 69 (no result: Scp1 inh, GRK2 inh)
CC(OC(=O)c1cccs1)C(=O)NC1CCCCC1C (centres undefined)	none
CCc1nnc(NC(=O)CSc2ccc(-c3ccco3)nn2)s1	none
Cc1ccc(S(=O)(=O)/N=C2\C=C(Nc3ccc(O)cc3)C(=O)c3ccccc32)cc1	DNMT1 inh 53
COc1cccc(-c2cnc3c(NC(C)=O)cc(-c4ccsc4)cn23)c1	none (no result: Scp1 inh, GRK2 inh)
O=C(NNC(=O)c1ccccc1-c1ccccc1C(=O)O)c1ccccc1	none
Cc1cc(C)n2nc(SCC(=O)N/N=C/c3ccc(F)cc3)nc2n1	SUMO1 PPI mod 51
C[C@@H]1CN([C@@H](C)CO)C(=O)c2ccccc2-c2ccccc2CO[C@@H]1CN(C)S(=O)(=O)c1ccc(C(F)(F)F)cc1	none (no result: Scp1 inh, GRK2 inh)
O=C(O)CCCN1C(=O)/C(=C\c2ccco2)SC1=S	DNMT1 inh 57.7 (no result: GRK2 inh)
CC1(C)CC(=O)C=C(c2ccc(-c3cnn(Cc4ccccc4)c3)cc2)C1=O	none (no result: Scp1 inh, GRK2 inh)
CC[C@]12c3[nH]c4ccc(OC)cc4c3CCN1C(=O)C(CC(=O)NCC13CC4CC(CC(C4)C1)C3)C[C@@H]2C(=O)N1CCN(C(=O)c2ccco2)CC1 (some centres undefined)	GRK2 inh 43
CCCCC(=O)Nc1nc(C)c(-c2csc(Nc3cc(Cl)ccc3OC)n2)s1	none
COc1ccc(NC(=O)COC(=O)c2c3c(nc4ccccc24)CCCC3)cc1Cl	none
COc1ccc(C(=O)Nc2ccc(C(=O)Nc3nccs3)cc2)cc1[N+](=O)[O-]	SUMO1 PPI mod 54
CCCCCC(=O)Nc1cccc(C2=NOC3(C2)C[C@H](C(N)=O)N(C(=O)CCCCC)C3)c1 (some centres undefined)	none
CC(C)C[C@@H](CNCC(=O)[C@H](CC(=O)O)NC(=O)c1[nH]cnc1C(=O)N[C@H](CN)CC(C)C)NC(=O)c1nc[nH]c1C(=O)N[C@@H](Cc1ccccc1)C(=O)O	SUMO1 PPI mod 48 (no result: GRK2 inh)
Cc1ccccc1NC1=C/C(=N\S(=O)(=O)c2ccc(C(=O)O)cc2)c2ccccc2C1=O	DNMT1 inh 72, SUMO1 PPI mod 69
COc1ccccc1-c1noc2c1C(=O)N(Cc1cn(-c3ccccc3OC)nn1)CC2	none (no result: DNMT1 inh, STEP inh, Scp1 inh, GRK2 inh)
CCc1ccc(-n2c(=S)sc3c(=O)[nH]c(SCC(=O)NC4CCCCC4)nc32)cc1	none (no result: Scp1 inh, GRK2 inh)
S=c1[nH]nc2ccc3ccccc3n12	LMPTP block 71 (no result: Scp1 inh, GRK2 inh)
Nc1cc2nsnc2cc1Br	DNMT1 inh 111.5, SUMO1 PPI mod 79.6
CCCC[C@@H]1CNC(=O)C(=O)N1CCCC	SUMO1 PPI mod 49 (no result: DNMT1 inh, STEP inh, Scp1 inh, GRK2 inh)
CCCc1c(C(=O)N/N=C/c2cccs2)nnn1-c1nonc1N	none
N#CC1=C(N)OC2=C(C(=O)CC(c3ccco3)C2)C1c1ccc(OCc2c(F)cccc2Cl)cc1 (centres undefined)	LMPTP block 65
C[C@@H]1CN([C@@H](C)CO)C(=O)c2cc(C#CCN(C)C)cnc2O[C@H]1CN(C)Cc1ccc2c(c1)OCO2	none (no result: Scp1 inh, GRK2 inh)
CCCCCCCN1C(Nc2ccccc2)=NC[C@@H]1Cc1ccccc1	DNMT1 inh 58
CC[n+]1c(/C=C/c2ccc(OC(C)=O)c(OC)c2)ccc2ccccc21	Scp1 inh 55
CCCCNC(=O)c1nc(C2CCN(S(=O)(=O)c3ccc(C(F)(F)F)cc3)CC2)oc1-c1ccccc1	none (no result: DNMT1 inh, STEP inh, Scp1 inh, GRK2 inh)
CCCC(=O)N(Cc1cc2cc(OC)ccc2[nH]c1=O)c1ccccc1OC	none (no result: Scp1 inh, GRK2 inh)
Cc1ccc(Nc2cc(C)c3ccc(O)cc3n2)cc1C	none
CC(C)(C)OC(=O)N(CC1CCNCC1)C(=O)c1[nH]c(C(F)(F)F)nc1-c1ccccc1	none (no result: Scp1 inh, GRK2 inh)
Cc1cc(/C=C\c2ccc3cc(N(C)C)ccc3[n+]2C)c(C)n1-c1ccccc1	DNMT1 inh 53.5, LMPTP block 78.2, GRK2 inh 71.0
O=C(O)c1cccc(-c2ccc(/C=C3/SC(=Nc4ccccc4)N(Cc4cccnc4)C3=O)o2)c1	Scp1 inh 73, SUMO1 PPI mod 82
COC(=O)[C@@]1(Cc2ccc(OC)cc2)[C@H]2c3cc(C(=O)N4CCCC4)n(Cc4ccccc4)c3C[C@H]2CN1C(=O)c1ccccc1	none (no result: DNMT1 inh, STEP inh, Scp1 inh, GRK2 inh)
CCOC(=O)N=Nc1c2ccccc2c2nc3no[nH]c3nc12	DNMT1 inh 50 (no result: GRK2 inh)
CCOC(=O)c1c(C)oc2c1c(C=NCCO)c(O)c1ccccc12	SUMO1 PPI mod 45.7 (no result: GRK2 inh)
Cc1ccc([C@@H]2C[C@H]3[C@@H](CN2S(=O)(=O)c2ccc(Cl)cc2)C(=O)C[C@@H](c2ccccc2)N3S(=O)(=O)c2ccc(C)cc2)cc1	none (no result: Scp1 inh, GRK2 inh)
Cc1ccc(/C=C2/Sc3ccc(C(=O)NCc4ccccn4)cc3NC2=O)cc1	SUMO1 PPI mod 49.6
COc1ccc(-c2coc3c(CN4CCCCC4)c(O)c(CN4CCCCC4)c(O)c3c2=O)cc1	GRK2 inh 100 (no result: DNMT1 inh, STEP inh, Scp1 inh, LMPTP block, SUMO1 PPI mod)
Nc1nn2c(-c3ccccc3)cc(=O)[nH]c2c1N=Nc1ccc(Br)cc1	LMPTP block 56 (no result: GRK2 inh)
COc1cccc(CNc2nc3cc(-c4ccsc4)sc3c(=O)n2C)c1OC	none (no result: Scp1 inh, GRK2 inh)
Oc1c(CN2CCOCC2)cc(CN2CCOCC2)c(O)c1O	DNMT1 inh 57.5 (no result: GRK2 inh)
COC(=O)c1cc(C(=O)N2CCN(c3cccc(C)c3C)CC2)cc([N+](=O)[O-])c1	SUMO1 PPI mod 61
Cc1c(NS(=O)(=O)c2cccc(C(=O)NCc3ccc(Cl)cc3)c2)c(=O)n(-c2ccccc2)n1C	none
CCCN1CCc2c(sc(NC(=S)NC(=O)c3ccccc3)c2C#N)C1	LMPTP block 59
O=C(NCc1ccncc1)[C@@H]1CCCN1C(=O)[C@H]1CCCN1C(=O)c1cccc2ccccc12	none (no result: DNMT1 inh, STEP inh, Scp1 inh, GRK2 inh)
CCC(/C=C1\Sc2ccc(OC)cc2N1CCO)=C\c1sc2ccc(OC)cc2[n+]1CCO	GRK2 inh 100
Cc1cc(N)ccc1N1CCCC1	DNMT1 inh 83.4, LMPTP block 68.0
O=C(O)c1cccc2[nH]c(C(F)(F)F)nc12	none
CCN(C[C@H]1N[C@@](Cc2ccccc2)(C(=O)OC)[C@H]2C(=O)N(C)C(=O)[C@@H]12)C(=O)COc1ccccc1	none
CCOC(=O)c1ccccc1NC(=O)CN1CCC(n2nnc3cc(C(F)(F)F)ccc32)CC1	SUMO1 PPI mod 61
O=C(O)CCN1C(=O)/C(=C\c2ccc(-c3nc4ccccc4s3)o2)SC1=S	DNMT1 inh 109.0, STEP inh 79.0, Scp1 inh 63.0, SUMO1 PPI mod 86.6
O=C(O)CSc1cc(NS(=O)(=O)c2cccc([N+](=O)[O-])c2)c2ccccc2c1O	DNMT1 inh 52 (no result: GRK2 inh)
O=C(Nc1nc(-c2ccccc2)cs1)C1CCCN(S(=O)(=O)c2ccccc2)C1 (centres undefined)	SUMO1 PPI mod 42
Cc1ccc(/C=C2\C(=O)Nc3ccccc32)o1	none
Cc1c(NC(=O)c2cccc(S(=O)(=O)N3CCOCC3)c2)c(=O)n(-c2ccccc2)n1C	none
O=C(COC(=O)c1ccc(F)cc1F)Nc1ccc2c(c1)OCO2	none (no result: Scp1 inh, GRK2 inh)
